According to ChEMBL document CHEMBL5058577, “EUbOPEN Chemogenomics Library 2 (Multiplex)” (2022):

Test system: U2OS
Experiment: Multiplex assay against U2OS
Assay type: toxicity, cell-based
Conditions: human
How it was run: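 Live cells were stained at seeding with Hoechst33342, BioTracker Green Microtubule Cytoskeleton Dye, MitoTracker Red and Annexin V Alexa Fluor 680. Following compound addition, they were imaged on a CQ1 microscope at 37°C and 5% CO2 and gated by CellPathfinder machine learning into Hoechst high-intensity objects or normal cells, with normal cells split into healthy, pyknosed or fragmented nuclei and pyknosed cells into mitotic or apoptotic. Tubulin, mitochondrial-mass and membrane-permeability phenotypes are per cents of healthy-nucleus cells.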

[1] = 12 h, 1 µM, compound concentration 1 uM, replicate 1
[2] = 12 h, 1 µM, compound concentration 1 uM, replicate 2
[3] = 12 h, 10 µM, compound concentration 10 uM, replicate 1
[4] = 12 h, 10 µM, compound concentration 10 uM, replicate 2
[5] = 24 h, 1 µM, compound concentration 1 uM, replicate 1
[6] = 24 h, 1 µM, compound concentration 1 uM, replicate 2
[7] = 24 h, 10 µM, compound concentration 10 uM, replicate 1
[8] = 24 h, 10 µM, compound concentration 10 uM, replicate 2
[9] = 48 h, 1 µM, compound concentration 1 uM, replicate 1
[10] = 48 h, 1 µM, compound concentration 1 uM, replicate 2
[11] = 48 h, 10 µM, compound concentration 10 uM, replicate 1
[12] = 48 h, 10 µM, compound concentration 10 uM, replicate 2

## Nc1nc(CC(=O)Nc2ccc(CCNC[C@H](O)c3ccccc3)cc2)cs1 [MIRABEGRON]
[1]
  Population Apoptotic (%): 86%
  Population Fragmented Nuclei (%): 24%
  Population Healthy Nuclei (%): 62%
  Population Hoechst High Intensity Objects (%): 1%
  Population Membrane Permeable-Phenotype (%): 6%
  Population Mitochondria Different-Phenotype (%): 3%
  Population Mitotic Cells (%): 13%
  Population Normal (%): 98%
  Population Pyknosed Nuclei (%): 12%
  Population Tubulin-Different-Phenotype (%): 4%
  Total Cell Count: 240
[2]
  Population Apoptotic (%): 100%
  Population Fragmented Nuclei (%): 13%
  Population Healthy Nuclei (%): 74%
  Population Hoechst High Intensity Objects (%): 0%
  Population Membrane Permeable-Phenotype (%): 5%
  Population Mitochondria Different-Phenotype (%): 2%
  Population Mitotic Cells (%): 0%
  Population Normal (%): 99%
  Population Tubulin-Different-Phenotype (%): 5%
  Total Cell Count: 107
[3]
  Population Apoptotic (%): 86%
  Population Fragmented Nuclei (%): 18%
  Population Healthy Nuclei (%): 70%
  Population Hoechst High Intensity Objects (%): 1%
  Population Membrane Permeable-Phenotype (%): 6%
  Population Mitochondria Different-Phenotype (%): 2%
  Population Mitotic Cells (%): 13%
  Population Normal (%): 98%
  Population Pyknosed Nuclei (%): 11%
  Population Tubulin-Different-Phenotype (%): 4%
  Total Cell Count: 319
[4]
  Population Apoptotic (%): 66%
  Population Fragmented Nuclei (%): 21%
  Population Healthy Nuclei (%): 71%
  Population Hoechst High Intensity Objects (%): 0%
  Population Membrane Permeable-Phenotype (%): 7%
  Population Mitochondria Different-Phenotype (%): 3%
  Population Mitotic Cells (%): 33%
  Population Normal (%): 99%
  Population Pyknosed Nuclei (%): 6%
  Population Tubulin-Different-Phenotype (%): 1%
  Total Cell Count: 136
[5]
  Population Apoptotic (%): 82%
  Population Fragmented Nuclei (%): 21%
  Population Healthy Nuclei (%): 70%
  Population Hoechst High Intensity Objects (%): 2%
  Population Membrane Permeable-Phenotype (%): 4%
  Population Mitochondria Different-Phenotype (%): 2%
  Population Mitotic Cells (%): 17%
  Population Normal (%): 97%
  Population Pyknosed Nuclei (%): 8%
  Population Tubulin-Different-Phenotype (%): 3%
  Total Cell Count: 289
[6]
  Population Apoptotic (%): 58%
  Population Fragmented Nuclei (%): 11%
  Population Healthy Nuclei (%): 79%
  Population Hoechst High Intensity Objects (%): 0%
  Population Membrane Permeable-Phenotype (%): 9%
  Population Mitochondria Different-Phenotype (%): 3%
  Population Mitotic Cells (%): 41%
  Population Normal (%): 99%
  Population Pyknosed Nuclei (%): 9%
  Population Tubulin-Different-Phenotype (%): 7%
  Total Cell Count: 125
[7]
  Population Apoptotic (%): 86%
  Population Fragmented Nuclei (%): 17%
  Population Healthy Nuclei (%): 75%
  Population Hoechst High Intensity Objects (%): 1%
  Population Membrane Permeable-Phenotype (%): 5%
  Population Mitochondria Different-Phenotype (%): 3%
  Population Mitotic Cells (%): 13%
  Population Normal (%): 98%
  Population Pyknosed Nuclei (%): 7%
  Population Tubulin-Different-Phenotype (%): 3%
  Total Cell Count: 405
[8]
  Population Apoptotic (%): 76%
  Population Fragmented Nuclei (%): 20%
  Population Healthy Nuclei (%): 71%
  Population Membrane Permeable-Phenotype (%): 9%
  Population Mitochondria Different-Phenotype (%): 5%
  Population Mitotic Cells (%): 23%
  Population Tubulin-Different-Phenotype (%): 4%
  Total Cell Count: 167
[9]
  Population Apoptotic (%): 84%
  Population Fragmented Nuclei (%): 17%
  Population Healthy Nuclei (%): 72%
  Population Hoechst High Intensity Objects (%): 2%
  Population Membrane Permeable-Phenotype (%): 4%
  Population Mitochondria Different-Phenotype (%): 3%
  Population Mitotic Cells (%): 15%
  Population Normal (%): 97%
  Population Pyknosed Nuclei (%): 9%
  Population Tubulin-Different-Phenotype (%): 3%
  Total Cell Count: 394
[10]
  Population Apoptotic (%): 78%
  Population Fragmented Nuclei (%): 12%
  Population Healthy Nuclei (%): 74%
  Population Membrane Permeable-Phenotype (%): 8%
  Population Mitotic Cells (%): 21%
  Population Pyknosed Nuclei (%): 13%
  Population Tubulin-Different-Phenotype (%): 7%
  Total Cell Count: 179
[11]
  Population Apoptotic (%): 87%
  Population Fragmented Nuclei (%): 14%
  Population Healthy Nuclei (%): 74%
  Population Hoechst High Intensity Objects (%): 2%
  Population Membrane Permeable-Phenotype (%): 5%
  Population Mitochondria Different-Phenotype (%): 2%
  Population Mitotic Cells (%): 12%
  Population Normal (%): 97%
  Population Pyknosed Nuclei (%): 10%
  Population Tubulin-Different-Phenotype (%): 2%
  Total Cell Count: 534
[12]
  Population Apoptotic (%): 70%
  Population Healthy Nuclei (%): 78%
  Population Membrane Permeable-Phenotype (%): 3%
  Population Mitochondria Different-Phenotype (%): 3%
  Population Mitotic Cells (%): 29%
  Population Pyknosed Nuclei (%): 7%
  Population Tubulin-Different-Phenotype (%): 1%
  Total Cell Count: 232

## COc1ccc2c(c1OCc1ccccc1)C[C@@H](C(=O)O)N(C(=O)C(c1ccccc1)c1ccccc1)C2 [OLODANRIGAN]
[1]
  Population Apoptotic (%): 82%
  Population Fragmented Nuclei (%): 31%
  Population Healthy Nuclei (%): 59%
  Population Hoechst High Intensity Objects (%): 2%
  Population Membrane Permeable-Phenotype (%): 4%
  Population Mitochondria Different-Phenotype (%): 0%
  Population Mitotic Cells (%): 17%
  Population Normal (%): 97%
  Population Pyknosed Nuclei (%): 8%
  Population Tubulin-Different-Phenotype (%): 1%
  Total Cell Count: 286
[2]
  Population Apoptotic (%): 66%
  Population Fragmented Nuclei (%): 18%
  Population Healthy Nuclei (%): 75%
  Population Hoechst High Intensity Objects (%): 3%
  Population Membrane Permeable-Phenotype (%): 6%
  Population Mitochondria Different-Phenotype (%): 4%
  Population Mitotic Cells (%): 33%
  Population Normal (%): 96%
  Population Pyknosed Nuclei (%): 5%
  Population Tubulin-Different-Phenotype (%): 2%
  Total Cell Count: 112
[3]
  Population Apoptotic (%): 78%
  Population Fragmented Nuclei (%): 30%
  Population Healthy Nuclei (%): 64%
  Population Hoechst High Intensity Objects (%): 1%
  Population Membrane Permeable-Phenotype (%): 6%
  Population Mitochondria Different-Phenotype (%): 1%
  Population Mitotic Cells (%): 21%
  Population Normal (%): 98%
  Population Pyknosed Nuclei (%): 5%
  Population Tubulin-Different-Phenotype (%): 2%
  Total Cell Count: 273
[4]
  Population Apoptotic (%): 81%
  Population Fragmented Nuclei (%): 26%
  Population Healthy Nuclei (%): 63%
  Population Hoechst High Intensity Objects (%): 0%
  Population Membrane Permeable-Phenotype (%): 2%
  Population Mitotic Cells (%): 18%
  Population Normal (%): 99%
  Population Pyknosed Nuclei (%): 10%
  Total Cell Count: 110
[5]
  Population Apoptotic (%): 87%
  Population Fragmented Nuclei (%): 25%
  Population Healthy Nuclei (%): 64%
  Population Hoechst High Intensity Objects (%): 0%
  Population Membrane Permeable-Phenotype (%): 2%
  Population Mitochondria Different-Phenotype (%): 0%
  Population Mitotic Cells (%): 12%
  Population Normal (%): 99%
  Population Pyknosed Nuclei (%): 10%
  Population Tubulin-Different-Phenotype (%): 2%
  Total Cell Count: 311
[6]
  Population Apoptotic (%): 55%
  Population Fragmented Nuclei (%): 18%
  Population Healthy Nuclei (%): 74%
  Population Hoechst High Intensity Objects (%): 2%
  Population Membrane Permeable-Phenotype (%): 9%
  Population Mitochondria Different-Phenotype (%): 6%
  Population Mitotic Cells (%): 44%
  Population Normal (%): 97%
  Population Pyknosed Nuclei (%): 6%
  Population Tubulin-Different-Phenotype (%): 5%
  Total Cell Count: 143
[7]
  Population Apoptotic (%): 83%
  Population Fragmented Nuclei (%): 27%
  Population Healthy Nuclei (%): 66%
  Population Hoechst High Intensity Objects (%): 1%
  Population Membrane Permeable-Phenotype (%): 4%
  Population Mitochondria Different-Phenotype (%): 0%
  Population Mitotic Cells (%): 16%
  Population Normal (%): 98%
  Population Pyknosed Nuclei (%): 5%
  Population Tubulin-Different-Phenotype (%): 1%
  Total Cell Count: 318
[8]
  Population Apoptotic (%): 50%
  Population Fragmented Nuclei (%): 22%
  Population Healthy Nuclei (%): 72%
  Population Hoechst High Intensity Objects (%): 0%
  Population Mitochondria Different-Phenotype (%): 1%
  Population Mitotic Cells (%): 50%
  Population Normal (%): 100%
  Population Pyknosed Nuclei (%): 4%
  Population Tubulin-Different-Phenotype (%): 2%
  Total Cell Count: 123
[9]
  Population Apoptotic (%): 91%
  Population Fragmented Nuclei (%): 22%
  Population Healthy Nuclei (%): 70%
  Population Hoechst High Intensity Objects (%): 3%
  Population Membrane Permeable-Phenotype (%): 4%
  Population Mitochondria Different-Phenotype (%): 1%
  Population Mitotic Cells (%): 8%
  Population Normal (%): 96%
  Population Pyknosed Nuclei (%): 7%
  Population Tubulin-Different-Phenotype (%): 2%
  Total Cell Count: 483
[10]
  Population Apoptotic (%): 78%
  Population Fragmented Nuclei (%): 14%
  Population Healthy Nuclei (%): 77%
  Population Hoechst High Intensity Objects (%): 4%
  Population Membrane Permeable-Phenotype (%): 3%
  Population Mitochondria Different-Phenotype (%): 3%
  Population Mitotic Cells (%): 21%
  Population Normal (%): 95%
  Total Cell Count: 184
[11]
  Population Apoptotic (%): 88%
  Population Fragmented Nuclei (%): 20%
  Population Healthy Nuclei (%): 71%
  Population Hoechst High Intensity Objects (%): 1%
  Population Membrane Permeable-Phenotype (%): 5%
  Population Mitochondria Different-Phenotype (%): 1%
  Population Mitotic Cells (%): 11%
  Population Normal (%): 98%
  Population Pyknosed Nuclei (%): 8%
  Population Tubulin-Different-Phenotype (%): 3%
  Total Cell Count: 451
[12]
  Population Apoptotic (%): 85%
  Population Fragmented Nuclei (%): 18%
  Population Healthy Nuclei (%): 77%
  Population Membrane Permeable-Phenotype (%): 7%
  Population Mitochondria Different-Phenotype (%): 6%
  Population Mitotic Cells (%): 14%
  Population Pyknosed Nuclei (%): 4%
  Population Tubulin-Different-Phenotype (%): 5%
  Total Cell Count: 163
